Key:
Acetyl-CoA carboxylase 1 = Acetyl-CoA carboxylase 1 (Rattus norvegicus, UniProt P11497); assay: Inhibition of rat liver ACC1 after 7 mins by liquid scintillation counter
Acetyl-CoA carboxylase 2 = Acetyl-CoA carboxylase 2 (Homo sapiens, UniProt O00763); assay: Inhibition of human recombinant ACC2 expressed in CHO cells after 1 hr by fluorescence reader; format: cell-based
In short: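 Purified recombinant human ACC2, from conditioned medium captured on avidin resin and eluted with biotin, then dialyzed. Compounds in DMSO, final DMSO 1%. Run 1 h at room temperature. ADP measured by Transcreener fluorescence polarization after a further 1 h.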

[1] = Half life in rat at 5 mg/kg, po; format: ADME, organism-based; design: dose 5 mg/kg, route oral; conditions: in vivo
In short: (§1)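 Rat pharmacokinetics. Intravenous dose 1 mg/kg, giving CL in mL/min/kg and Vdss in L/kg. Oral dose 5 mg/kg, giving Cmax in ng/mL, %F and t1/2 in h.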

[2] = Oral bioavailability in rat at 5 mg/kg; format: ADME, organism-based; conditions: in vivo; in short: as §1
[3] = Cmax in rat at 5 mg/kg, po; format: ADME, organism-based; design: dose 5 mg/kg, route oral; conditions: in vivo; in short: as §1
[4] = Volume of distribution at steady state in rat at 1 mg/kg, iv; format: ADME, organism-based; design: dose 1 mg/kg, route intravenous; conditions: in vivo, read-out: Vdss; in short: as §1
[5] = Clearance in rat at 1 mg/kg, iv; format: ADME, organism-based; design: dose 1 mg/kg, route intravenous; conditions: in vivo; in short: as §1
[6] = Volume of distribution at steady state in rat at 1 mg/kg, iv administered with methylcellulose; format: ADME, organism-based; design: dose 1 mg/kg, route intravenous; conditions: in vivo, read-out: Vdss
[7] = Clearance in rat at 1 mg/kg, iv administered with methylcellulose; format: ADME, organism-based; design: dose 1 mg/kg, route intravenous; conditions: in vivo
[8] = Half life in rat at 1 mg/kg, iv administered with methylcellulose; format: ADME, organism-based; design: dose 1 mg/kg, route intravenous; conditions: in vivo
[9] = Oral bioavailability in rat at 3 mg/kg administered with spray-dried dispersion; format: ADME, organism-based; conditions: in vivo
[10] = Oral bioavailability in rat at 3 mg/kg administered with lipid emulsion; format: ADME, organism-based; conditions: in vivo
[11] = Half life in Beagle dog at 1 mg/kg, iv administered with 40% PEG400 and 60% glycerol; format: ADME, organism-based, Canis lupus familiaris; design: dose 1 mg/kg, route intravenous; conditions: in vivo
[12] = Volume of distribution at steady state in Beagle dog at 1 mg/kg, iv administered with 40% PEG400 and 60% glycerol; format: ADME, organism-based, Canis lupus familiaris; design: dose 1 mg/kg, route intravenous; conditions: in vivo, read-out: Vdss
[13] = Oral bioavailability in rat at 3 mg/kg administered with methylcellulose; format: ADME, organism-based; conditions: in vivo
[14] = Clearance in Beagle dog at 1 mg/kg, iv administered with 40% PEG400 and 60% glycerol; format: ADME, organism-based, Canis lupus familiaris; design: dose 1 mg/kg, route intravenous; conditions: in vivo

Chain of Acetyl-CoA carboxylase 2 (O00763 whole entry): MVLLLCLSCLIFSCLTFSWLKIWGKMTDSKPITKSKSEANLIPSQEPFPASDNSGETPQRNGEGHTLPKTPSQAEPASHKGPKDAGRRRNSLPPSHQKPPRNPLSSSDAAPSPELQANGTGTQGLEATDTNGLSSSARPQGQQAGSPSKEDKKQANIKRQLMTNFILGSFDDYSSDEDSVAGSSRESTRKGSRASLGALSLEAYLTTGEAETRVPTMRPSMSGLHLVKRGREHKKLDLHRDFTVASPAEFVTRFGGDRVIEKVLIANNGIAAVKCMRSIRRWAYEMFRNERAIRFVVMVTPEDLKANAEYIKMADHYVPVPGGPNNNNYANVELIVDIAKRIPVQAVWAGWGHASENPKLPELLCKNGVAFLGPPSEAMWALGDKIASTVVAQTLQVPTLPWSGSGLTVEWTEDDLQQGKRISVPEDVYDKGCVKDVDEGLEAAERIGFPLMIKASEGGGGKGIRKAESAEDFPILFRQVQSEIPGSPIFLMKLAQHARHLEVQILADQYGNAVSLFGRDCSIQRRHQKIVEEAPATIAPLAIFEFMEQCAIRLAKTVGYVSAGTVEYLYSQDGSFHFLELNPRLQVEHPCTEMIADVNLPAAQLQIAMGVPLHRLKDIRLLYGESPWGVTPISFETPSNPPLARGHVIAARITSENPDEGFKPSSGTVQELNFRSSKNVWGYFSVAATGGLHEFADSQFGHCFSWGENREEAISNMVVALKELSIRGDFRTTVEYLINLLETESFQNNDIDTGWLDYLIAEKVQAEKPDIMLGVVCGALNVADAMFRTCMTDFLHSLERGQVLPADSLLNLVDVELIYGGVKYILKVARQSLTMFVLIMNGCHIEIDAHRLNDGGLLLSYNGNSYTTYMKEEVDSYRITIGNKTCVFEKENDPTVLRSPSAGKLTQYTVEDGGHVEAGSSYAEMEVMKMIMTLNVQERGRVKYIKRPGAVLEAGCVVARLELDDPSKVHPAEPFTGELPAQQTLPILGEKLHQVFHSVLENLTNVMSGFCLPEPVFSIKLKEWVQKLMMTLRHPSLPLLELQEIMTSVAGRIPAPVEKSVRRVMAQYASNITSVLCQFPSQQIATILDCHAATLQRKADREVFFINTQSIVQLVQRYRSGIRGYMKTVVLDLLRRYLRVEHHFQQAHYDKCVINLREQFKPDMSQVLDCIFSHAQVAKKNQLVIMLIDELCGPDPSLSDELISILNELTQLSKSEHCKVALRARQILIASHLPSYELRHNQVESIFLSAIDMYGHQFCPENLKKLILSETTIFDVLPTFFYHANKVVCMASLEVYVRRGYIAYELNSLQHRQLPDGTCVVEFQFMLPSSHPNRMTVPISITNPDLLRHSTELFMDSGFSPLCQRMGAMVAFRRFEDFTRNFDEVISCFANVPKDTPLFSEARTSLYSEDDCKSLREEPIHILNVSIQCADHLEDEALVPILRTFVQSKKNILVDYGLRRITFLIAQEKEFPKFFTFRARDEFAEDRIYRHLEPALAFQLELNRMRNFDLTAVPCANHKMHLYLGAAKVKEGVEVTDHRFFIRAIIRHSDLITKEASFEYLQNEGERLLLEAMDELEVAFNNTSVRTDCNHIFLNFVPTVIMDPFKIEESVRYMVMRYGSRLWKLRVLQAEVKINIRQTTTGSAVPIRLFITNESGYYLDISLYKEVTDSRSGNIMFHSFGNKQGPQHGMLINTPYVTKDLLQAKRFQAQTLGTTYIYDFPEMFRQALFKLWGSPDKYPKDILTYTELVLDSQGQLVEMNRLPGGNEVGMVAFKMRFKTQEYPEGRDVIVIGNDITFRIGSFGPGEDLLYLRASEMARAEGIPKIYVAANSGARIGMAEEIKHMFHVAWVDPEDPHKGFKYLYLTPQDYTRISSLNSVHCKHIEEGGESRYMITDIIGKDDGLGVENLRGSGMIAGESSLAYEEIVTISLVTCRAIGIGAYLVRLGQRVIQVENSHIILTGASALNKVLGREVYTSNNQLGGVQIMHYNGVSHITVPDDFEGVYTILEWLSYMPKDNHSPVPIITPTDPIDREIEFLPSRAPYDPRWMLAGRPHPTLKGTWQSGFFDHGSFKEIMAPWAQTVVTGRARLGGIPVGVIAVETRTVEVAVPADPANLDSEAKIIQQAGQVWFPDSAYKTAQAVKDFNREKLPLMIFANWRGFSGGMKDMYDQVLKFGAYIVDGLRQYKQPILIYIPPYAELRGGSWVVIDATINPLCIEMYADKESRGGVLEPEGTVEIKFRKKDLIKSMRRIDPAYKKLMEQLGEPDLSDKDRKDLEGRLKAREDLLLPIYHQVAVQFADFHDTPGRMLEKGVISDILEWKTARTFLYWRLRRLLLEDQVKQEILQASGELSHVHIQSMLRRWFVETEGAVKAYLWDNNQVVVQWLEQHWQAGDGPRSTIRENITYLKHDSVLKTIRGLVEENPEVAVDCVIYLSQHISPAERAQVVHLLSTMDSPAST

SMILES | IC50 (Acetyl-CoA carboxylase 1) [nM] | IC50 (Acetyl-CoA carboxylase 2) [nM] | further results
COc1cccc2c1C(=O)CC1(CCN(C(=O)c3ccc4[nH]c(C)nc4c3)CC1)O2 | 663 | > 1000 | –
Cc1cc(C(=O)N2CCC3(CC2)CC(=O)c2cc(-c4ccn(C)n4)ccc2O3)cc2cn[nH]c12 | 31 | 6.1 | –
Cc1cc(-c2ccc3c(c2)C(=O)CC2(CCN(C(=O)c4cc(C)c5[nH]ncc5c4)CC2)O3)n[nH]1 | 18 | 7.6 | –
COc1cccc2c1C(=O)CC1(CCN(C(=O)c3ccc4[nH]c(-c5ccccn5)nc4c3)CC1)O2 | 26 | 12 | –
Cc1cc(C)c2c(c1)C(=O)CC1(CCN(C(=O)c3cccc4cn[nH]c34)CC1)O2 | – | > 1000 | –
COc1cccc2c1C(=O)CC1(CCN(C(=O)c3cccc4cn[nH]c34)CC1)O2 | – | > 1000 | –
Cc1cc(C(=O)N2CCC3(CC2)CC(=O)c2nc(N)ccc2O3)cc2cn[nH]c12 | 1350 | – | –
Cc1cc(C(=O)N2CCC3(CC2)CC(=O)c2c(ccnc2OC(C)C)O3)cc2cn[nH]c12 | 30 | 4.5 | –
COc1cccc2c1C(=O)CC1(CCN(C(=O)c3ccc4nn[nH]c4c3)CC1)O2 | 2970 | 505 | –
Cc1ccc2cc(CC3CCN(C(=O)c4cccc5cn[nH]c45)CC3)ccc2n1 | 3380 | – | half-life [1]: 1.7 h; bioavailability [2]: 45%; Cmax [3]: 617 ng/mL; Vd [4]: 2.4 L/kg; clearance [5]: 44.3 mL/min/kg
Cc1ccc2cc(CC3CCN(C(=O)c4cccc(-c5cn[nH]c5)c4)CC3)ccc2n1 | 1270 | – | –
Cc1ccc2cc(CC3CCN(C(=O)c4cccc(-c5cc[nH]n5)c4)CC3)ccc2n1 | 3010 | – | half-life [1]: 1.8 h; bioavailability [2]: 7%; Cmax [3]: 91.5 ng/mL; Vd [4]: 2.8 L/kg; clearance [5]: 34.1 mL/min/kg
CNC(=O)c1cc2cc(C(=O)N3CCC4(CC3)CC(=O)c3c(OC)cccc3O4)ccc2[nH]1 | 43 | 11 | –
Cc1ncc(-c2ccc3c(c2)C(=O)CC2(CCN(C(=O)c4cc(C)c5[nH]ncc5c4)CC2)O3)o1 | 17 | 39 | –
COc1nccc2c1C(=O)CC1(CCN(C(=O)c3cc(C)c4[nH]ncc4c3)CC1)O2 | 86 | – | –
Cc1noc(C)c1-c1ccc2c(c1)C(=O)CC1(CCN(C(=O)c3cc(C)c4[nH]ncc4c3)CC1)O2 | 13 | 6.4 | –
Cn1cc(-c2cc3c(cn2)OC2(CCN(C(=O)c4ccc5nc(-c6ccn(C)n6)[nH]c5c4)CC2)CC3=O)cn1 | 975 | – | –
Cc1cc(C(=O)N2CCC3(CC2)CC(=O)c2cc(-c4cnn(C)c4)ncc2O3)cc2cn[nH]c12 | 24.6 | – | –
Cc1cc2c(cc1C)C(=O)CC1(CCN(C(=O)c3cccc4cn[nH]c34)CC1)O2 | – | 400 | –
COc1nc(C)cc2c1C(=O)CC1(CCN(C(=O)c3cc(C)c4[nH]ncc4c3)CC1)O2 | 34 | 48 | –
Cc1cc(C(=O)N2CCC3(CC2)CC(=O)c2c(ccnc2OCC(C)C)O3)cc2cn[nH]c12 | 23 | 98 | –
Cc1nc(-c2ccc3c(c2)C(=O)CC2(CCN(C(=O)c4cc(C)c5[nH]ncc5c4)CC2)O3)co1 | 19 | 30 | –
CCOc1nccc2c1C(=O)CC1(CCN(C(=O)c3cc(C)c4[nH]ncc4c3)CC1)O2 | 61 | – | –
Cc1n[nH]c2c(C)cc(C(=O)N3CCC4(CC3)CC(=O)c3c(ccnc3OC(C)C)O4)cc12 | 12 | 20 | Vd [6]: 3.3 L/kg; clearance [7]: 31 mL/min/kg; half-life [8]: 1.4 h; bioavailability [9]: 52%; bioavailability [10]: 8%; half-life [11]: 6.1 h; Vd [12]: 1.6 L/kg; bioavailability [13]: 32%; clearance [14]: 3.6 mL/min/kg

SMILES | IC50 (Acetyl-CoA carboxylase 1) [nM] | IC50 (Acetyl-CoA carboxylase 2) [nM] | further results
Cc1cc(C(=O)N2CCC3(CC2)CC(=O)c2cc(-c4cc[nH]n4)ccc2O3)cc2cn[nH]c12 | 18 | 4.5 | –
COc1cccc2c1C(=O)CC1(CCN(C(=O)c3cc(C)c4[nH]c(C(N)=O)cc4c3)CC1)O2 | 65 | 16 | –
COc1cccc2c1C(=O)CC1(CCN(C(=O)c3ccc4nc(-c5ccccc5)[nH]c4c3)CC1)O2 | 16 | 16 | –
COc1cccc2c1C(=O)CC1(CCN(C(=O)c3ccc4[nH]c(C(N)=O)nc4c3)CC1)O2 | 35 | 16 | –
COc1cccc2c1C(=O)CC1(CCN(C(=O)c3ccc4nc[nH]c4c3)CC1)O2 | 216 | 111 | –
Cc1ccc2cc(CC3CCN(C(=O)c4ccnc5ccccc45)CC3)ccc2n1 | 8910 | – | –
Cc1cc2c(cc1C)C(=O)CC1(CCN(C(=O)c3cc(C)c4[nH]ncc4c3)CC1)O2 | 22 | 48 | –
COc1cccc2c1C(=O)CC1(CCN(C(=O)c3cc(C)c4[nH]ncc4c3)CC1)O2 | 104 | 6.5 | –
COc1cc2c(cn1)OC1(CCN(C(=O)c3cc(C)c4[nH]ncc4c3)CC1)CC2=O | 182 | – | –
Cc1ccc2c(n1)C(=O)CC1(CCN(C(=O)c3cc(C)c4[nH]ncc4c3)CC1)O2 | 366 | – | –
Cc1n[nH]c2ccc(C(=O)N3CCC4(CC3)CC(=O)c3ncccc3O4)cc12 | 766 | 640 | –
COc1cccc2c1C(=O)CC1(CCN(C(=O)c3ccc4c(C)n[nH]c4c3)CC1)O2 | 220 | 164 | –
COc1cccc2c1C(=O)CC1(CCN(C(=O)c3cc(C)c4[nH]nc(C)c4c3)CC1)O2 | 42 | 11 | –
CCc1cc(C(=O)N2CCC3(CC2)CC(=O)c2c(OC)cccc2O3)cc2cn[nH]c12 | 102 | 151 | –
Cc1cc(C(=O)N2CCC3(CC2)CC(=O)c2cc(-c4cnn(C)c4)ccc2O3)cc2cn[nH]c12 | 7.5 | – | –
COc1cccc2c1C(=O)CC1(CCN(C(=O)c3ccc4nc(-c5cccnc5)[nH]c4c3)CC1)O2 | 26 | 19 | –
COc1cccc2c1C(=O)CC1(CCN(C(=O)c3ccc4nc(-c5ccncc5)[nH]c4c3)CC1)O2 | 60 | 51 | –
COc1cccc2c1C(=O)CC1(CCN(C(=O)c3ccc4nc(-c5ccnnc5)[nH]c4c3)CC1)O2 | 101 | – | –
Cc1cc(C(=O)N2CCC3(CC2)CC(=O)c2ncccc2O3)cc2cn[nH]c12 | 154 | – | –
Cc1n[nH]c2c(C)cc(C(=O)N3CCC4(CC3)CC(=O)c3ncccc3O4)cc12 | 249 | 363 | –
COc1cccc2c1C(=O)CC1(CCN(C(=O)c3ccc4nc(-c5ccn(C)n5)[nH]c4c3)CC1)O2 | 19 | – | –
Cc1cc(C(=O)N2CCC3(CC2)CC(=O)c2cc(-c4cn[nH]c4)ccc2O3)cc2cn[nH]c12 | 7.4 | – | –
O=C1CC2(CCN(C(=O)c3cccc4cn[nH]c34)CC2)Oc2ccc(Cl)cc21 | – | 2130 | –
COc1cccc2c1C(=O)CC1(CCN(C(=O)c3cc(C)c4nc[nH]c4c3)CC1)O2 | 172 | 126 | –
